From ChEMBL document CHEMBL1212881, “Design, synthesis, and structure-affinity relationships of regioisomeric N-benzyl alkyl ether piperazine derivatives as sigma-1 receptor ligands” (J Med Chem, 2010)

Columns and labels:
[1] = Lipophilicity, log D of the compound; format: physicochemical; details: HPLC retention time
Outline: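 Log D estimated by HPLC retention time on a C-18 column. Mobile phase methanol/0.05 M potassium phosphate buffer (65:35 v/v, pH 7.47) at 0.3 mL/min, UV 254 nm. Calibrated against standards of known log D (aniline, benzene, toluene, cumene, triphenylamine, hexachlorobenzene) using an exponential fit. Injections in triplicate and averaged.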

D(2) dopamine receptor = D(2) dopamine receptor (Homo sapiens, UniProt P14416); assay: Binding affinity to dopamine D2
D(2) dopamine receptor, sequence (P14416 whole entry): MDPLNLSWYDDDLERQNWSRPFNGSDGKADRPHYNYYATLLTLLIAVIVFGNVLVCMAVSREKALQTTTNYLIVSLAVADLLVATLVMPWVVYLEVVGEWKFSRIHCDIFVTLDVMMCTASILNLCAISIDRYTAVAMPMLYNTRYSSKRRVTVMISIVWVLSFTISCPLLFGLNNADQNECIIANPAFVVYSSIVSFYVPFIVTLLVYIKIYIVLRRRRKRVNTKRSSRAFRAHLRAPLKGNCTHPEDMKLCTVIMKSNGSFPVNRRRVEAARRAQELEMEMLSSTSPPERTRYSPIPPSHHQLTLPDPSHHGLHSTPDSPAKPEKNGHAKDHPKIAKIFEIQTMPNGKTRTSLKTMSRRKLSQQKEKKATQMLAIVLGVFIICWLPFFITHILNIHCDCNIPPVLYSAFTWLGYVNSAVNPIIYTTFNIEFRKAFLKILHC
Outline: (§1)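 Ki values come from radioligand binding run by the NIMH Psychoactive Drug Screening Program (PDSP) under its standard conditions. Values are means ± SEM from triplicate assays.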

Rattus norvegicus = species on record: Rattus norvegicus; assay: Selectivity ratio of Ki for rat sigma2 receptor to Ki rat sigma1 receptor
Outline: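 The ratio is Ki(σ2) divided by Ki(σ1). σ1 Ki came from [³H](+)-pentazocine displacement in rat brain homogenate. σ2 Ki came from [³H]DTG displacement in PC12 cell preparation, a cell line that overexpresses σ2. Both Ki values are triplicate means; ratios above 1 mean σ1-selective.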

[2] = target: Sigma non-opioid intracellular receptor 1 (Rattus norvegicus, UniProt Q9R0C9); assay: Displacement of [3H]pentazocine from sigma1 receptor in rat brain homogenate; format: tissue-based
Sigma non-opioid intracellular receptor 1, sequence (Q9R0C9 whole entry): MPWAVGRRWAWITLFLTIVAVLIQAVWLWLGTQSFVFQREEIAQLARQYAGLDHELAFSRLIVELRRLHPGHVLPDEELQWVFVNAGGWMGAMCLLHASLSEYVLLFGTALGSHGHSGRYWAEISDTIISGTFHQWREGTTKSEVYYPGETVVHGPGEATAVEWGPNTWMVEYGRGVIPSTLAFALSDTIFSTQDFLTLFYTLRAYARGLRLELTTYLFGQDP
Outline: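 σ1 affinity was measured by competitive displacement of [³H](+)-pentazocine from rat brain homogenate, using a competitive modification of the Kovacs and Larson protocol. Ki is reported as mean ± SEM from triplicate assays.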

[3] = target: 5-hydroxytryptamine receptor 2B (Homo sapiens, UniProt P41595); assay: Binding affinity to 5HT2B; outline: as §1
5-hydroxytryptamine receptor 2B, sequence (P41595 whole entry): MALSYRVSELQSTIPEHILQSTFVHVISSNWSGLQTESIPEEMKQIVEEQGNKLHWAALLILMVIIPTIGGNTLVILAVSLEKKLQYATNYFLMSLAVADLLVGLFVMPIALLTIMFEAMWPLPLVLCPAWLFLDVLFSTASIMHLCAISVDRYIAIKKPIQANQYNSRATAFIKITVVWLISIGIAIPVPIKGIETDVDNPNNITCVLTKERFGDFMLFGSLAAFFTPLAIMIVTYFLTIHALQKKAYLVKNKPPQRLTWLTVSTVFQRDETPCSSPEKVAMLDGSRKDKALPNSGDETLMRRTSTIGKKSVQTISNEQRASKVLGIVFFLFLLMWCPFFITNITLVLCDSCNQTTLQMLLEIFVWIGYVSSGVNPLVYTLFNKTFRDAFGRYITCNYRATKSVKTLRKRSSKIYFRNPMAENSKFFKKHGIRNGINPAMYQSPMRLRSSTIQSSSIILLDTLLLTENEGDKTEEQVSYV

[4] = target: T1, 5-hydroxytryptamine receptor 1A (Homo sapiens, UniProt P08908); assay: Binding affinity to 5HT1A; outline: as §1
T1 sequence (P08908 whole entry): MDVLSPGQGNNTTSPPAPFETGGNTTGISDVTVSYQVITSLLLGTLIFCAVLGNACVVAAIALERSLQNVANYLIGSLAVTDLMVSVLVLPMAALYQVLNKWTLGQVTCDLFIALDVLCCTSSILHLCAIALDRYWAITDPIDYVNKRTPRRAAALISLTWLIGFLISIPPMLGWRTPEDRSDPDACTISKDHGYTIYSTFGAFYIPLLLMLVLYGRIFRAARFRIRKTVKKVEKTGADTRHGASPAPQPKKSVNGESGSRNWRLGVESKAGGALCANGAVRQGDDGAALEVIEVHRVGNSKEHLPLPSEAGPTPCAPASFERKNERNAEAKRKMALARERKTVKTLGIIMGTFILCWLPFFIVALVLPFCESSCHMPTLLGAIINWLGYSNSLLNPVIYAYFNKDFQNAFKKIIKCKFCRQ

[5] = Displacement of [3H]DTG from sigma2 receptor in rat PC12 cells; details: pc-12
[6] = Drug uptake in baboon liver at 100 MBq, iv in presence of haloperidol; format: ADME, organism-based; details: papio hamadryas, in vivo
Outline: (§2)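 Anaesthetized Papio hamadryas baboon; radiotracer given iv at 100 MBq in 3 mL saline, specific activity 73 GBq/μmol. Haloperidol (1 mg/kg) given iv 5 min before the tracer. Dynamic PET over 60 min, then whole-body acquisition for 2 min at each of six bed positions. Uptake expressed as decay-corrected % injected dose/mL.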

[7] = Drug uptake in baboon brain at 100 MBq, iv in presence of haloperidol; format: ADME, organism-based; details: papio hamadryas, in vivo; outline: as §2
[8] = Drug uptake in baboon kidney at 100 MBq, iv in presence of haloperidol; format: ADME, organism-based; details: papio hamadryas, in vivo; outline: as §2
[9] = Drug uptake in baboon frontal cortex at 100 MBq, iv; format: ADME, organism-based; details: papio hamadryas, in vivo
Outline: (§3)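 Anaesthetized Papio hamadryas baboon; radiotracer given iv at 100 MBq in 3 mL saline, specific activity 73 GBq/μmol. Dynamic brain PET started just before injection and ran 60 min. Voxel values were decay-corrected to injection time and converted to % injected dose/mL. Regional time-activity curves came from coregistered regions of interest.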

[10] = Drug uptake in baboon bladder at 100 MBq, iv in presence of haloperidol; format: ADME, organism-based, Urinary bladder; details: papio hamadryas, in vivo; outline: as §2
[11] = Drug uptake in baboon cingulate cortex at 100 MBq, iv; format: ADME; details: papio hamadryas, in vivo; outline: as §3
[12] = Drug uptake in baboon striatum at 100 MBq, iv; format: ADME, organism-based; details: papio hamadryas, in vivo; outline: as §3

| Compound | logD [1] | Ki (D(2) dopamine receptor) [µM] | Ratio Ki (Rattus norvegicus) | Ki [2] [µM] | Ki [3] [µM] | Ki [4] [µM] | Ki [5] [µM] | Drug uptake [6] | Drug uptake [7] | Drug uptake [8] | Drug uptake [9] | Drug uptake [10] | Drug uptake [11] | Drug uptake [12] |
| --- | --- | --- | --- | --- | --- | --- | --- | --- | --- | --- | --- | --- | --- | --- |
| COc1ccc(CN2CCN(Cc3cc4ccccc4o3)CC2)cc1 | 3.63 | 2.7 | 38 | 0.0027 | 0.015 | 2.19 | 0.103 | – | – | – | – | – | – | – |
| FCCCOc1ccc(CN2CCN(Cc3cc4ccccc4o3)CC2)cc1 | – | > 10 | 51 | 0.0147 | 0.232 | 3.3 | 0.752 | – | – | – | – | – | – | – |
| CCOc1ccccc1CN1CCN(Cc2cc3ccccc3o2)CC1 | – | 6 | 8 | 0.0371 | 0.072 | 0.468 | 0.295 | – | – | – | – | – | – | – |
| COc1cccc(CN2CCN(Cc3cc4ccccc4o3)CC2)c1 | – | 5.73 | 4.9 | 0.0163 | 0.028 | 0.373 | 0.0795 | – | – | – | – | – | – | – |
| FCCOc1cccc(CN2CCN(Cc3cc4ccccc4o3)CC2)c1 | – | 2.28 | 5.9 | 0.0497 | 0.244 | 0.469 | 0.292 | – | – | – | – | – | – | – |
| CCOc1cccc(CN2CCN(Cc3cc4ccccc4o3)CC2)c1 | – | 4.54 | 3 | 0.08 | 0.302 | 1.72 | 0.238 | – | – | – | – | – | – | – |
| c1ccc(CN2CCN(Cc3cc4ccccc4o3)CC2)cc1 | – | > 10 | 46 | 0.0052 | 0.497 | 0.833 | 0.24 | – | – | – | – | – | – | – |
| FCCCOc1ccccc1CN1CCN(Cc2cc3ccccc3o2)CC1 | – | > 10 | 60 | 0.0091 | 0.184 | 3.38 | 0.542 | – | – | – | – | – | – | – |
| FCCOc1ccccc1CN1CCN(Cc2cc3ccccc3o2)CC1 | – | > 10 | 1.1 | 0.488 | 0.057 | 3.25 | 0.535 | – | – | – | – | – | – | – |
| CCCOc1cccc(CN2CCN(Cc3cc4ccccc4o3)CC2)c1 | – | 2.98 | 11 | 0.177 | 0.259 | 0.774 | 1.92 | – | – | – | – | – | – | – |
| CCCOc1ccc(CN2CCN(Cc3cc4ccccc4o3)CC2)cc1 | – | > 10 | 45 | 0.0538 | 0.655 | 4.72 | 2.4 | – | – | – | – | – | – | – |
| [11CH3]Oc1ccc(CN2CCN(Cc3cc4ccccc4o3)CC2)cc1 | – | – | – | – | – | – | – | Not Active | Not Active | Not Active | Active | Not Active | Active | Active |
| FCCCOc1cccc(CN2CCN(Cc3cc4ccccc4o3)CC2)c1 | – | 2.92 | 10 | 0.232 | 0.188 | 0.599 | 2.37 | – | – | – | – | – | – | – |
| CCCOc1ccccc1CN1CCN(Cc2cc3ccccc3o2)CC1 | – | > 10 | 10 | 0.079 | 0.116 | 2.46 | 0.778 | – | – | – | – | – | – | – |
| CCOc1ccc(CN2CCN(Cc3cc4ccccc4o3)CC2)cc1 | – | 4.87 | 37 | 0.0106 | 0.262 | 3.34 | 0.393 | – | – | – | – | – | – | – |
| COc1ccccc1CN1CCN(Cc2cc3ccccc3o2)CC1 | – | 5.12 | 0.45 | 0.198 | 0.0097 | 0.806 | 0.089 | – | – | – | – | – | – | – |
